High-throughput results as filed in PubChem.
697 NFkB inh = inhibitors of PMA/ionomycin-induced NF-kB reporter, 697 cells, primary screen, B-cell NF-kB inhibitor project, cell-based, luminescence, uHTS. 697 B-cell NF-kB luciferase reporter, 16 h. inhibition, % at 4 µM. hit rate 0.33% among 330,000; in the data active means inhibition above about 35%
GPR7 antagonist = GPR7 receptor antagonists, primary screen, cell-based, fluorescence, single concentration; Neuropeptides B/W receptor type 1 (Homo sapiens), P48145; GPR7-expressing cells, fluorescence antagonist assay; inhibition, % at 4.4 µM; hit rate 1.1% among 290,000; AID 1861, 2009; in the data active means inhibition above about 16%, passing the limit was not always enough;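 further: cells stimulated with the agonist NPW; 0% = agonist with vehicle and 100% = vehicle without agonist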
Target sequence (P48145 whole entry, looked up): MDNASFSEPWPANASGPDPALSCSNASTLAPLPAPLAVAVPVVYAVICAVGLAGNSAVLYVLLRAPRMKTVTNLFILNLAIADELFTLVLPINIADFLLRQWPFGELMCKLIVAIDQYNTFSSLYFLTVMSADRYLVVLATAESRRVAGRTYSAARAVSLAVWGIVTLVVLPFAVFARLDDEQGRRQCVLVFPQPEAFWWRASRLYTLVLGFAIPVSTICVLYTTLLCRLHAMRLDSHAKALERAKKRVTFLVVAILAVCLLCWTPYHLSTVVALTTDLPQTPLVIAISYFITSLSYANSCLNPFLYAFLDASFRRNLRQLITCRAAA
Jurkat NFkB inh = inhibitors of induced NF-kB luciferase reporter, primary screen, TCR NF-kB activation inhibitor project, cell-based, luminescence, uHTS; Jurkat, PMA/ionomycin-induced NF-kB luciferase reporter; inhibition, % at 4 µM; hit rate 0.53% among 330,000; AID 435003, 2010; in the data active means inhibition above about 50%
T cruzi inh = inhibitors of intracellular T. cruzi growth, primary screen, luminescence, NIH3T3 host cells; T. cruzi beta-gal in NIH3T3, 90 h; hit rate 1.4% among 300,000; inhibition, % (test concentration not listed);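 active means mean inhibition across valid replicates above about 55%, limit read from the data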;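 further: signal also drops with host cell toxicity which is not excluded here; 0% = plate median of DMSO wells and 100% = zero luminescence signal; higher percent means less beta-gal luminescence so fewer parasites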
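Read-out: Parasite load inhibition, % | Test system: Mouse NIH/3T3 fibroblasts infected with β-gal-expressing T. cruzi Tulahuen C4 | Amount: 5,000 cells/well | Medium: DMEM, 2% fetal bovine serum | Signal: GalScreen β-gal luminescence, detergent lysis, 60 min | Timing: 3 h attach, ≥90 h co-culture | Also added: Tulahuen C4 trypomastigotes, 5000/well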
HSF1 activator = HSF-1 activators, primary screen, NIH3T3-HGL cells, MG132 stress, luminescence, single point. hit rate 1.7% among 300,000. activation, % at 9 µM. NIH3T3-HGL HSF-1 luciferase reporter, 8 h; 100% = twice DMSO control signal;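 active means mean replicate activation of at least 50% with a set share of replicates each reaching 50%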;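 further: 0% = median of the neutral control wells and 100% = twice that signal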
HSF1 inhib = HSF1 inhibitors in luciferase reporter cells, primary screen, cell-based, NIH3T3, luminescence. NIH3T3-HGL HSE-luciferase, MG132-induced, luminescence 8 h; active compounds read low. activity change, negative = inhibition, % at 7.5 µM (by protocol). hit rate 0.77% among 300,000. AID 2098, 2009;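 active means more than half of replicate wells show activity change below -50%, luminescence cut by over half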;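 further: luciferase reports HSF-1 transcriptional activity via heat shock element; 0% = median of DMSO wells and -100% = zero luminescence signal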
* hit, by the source's call; ? = inconclusive; · = no result given. A selection: hits, their analogues and other compounds. The true share with any hit is near 4.8%.

SMILES	697 NFkB inh	GPR7 antagonist	Jurkat NFkB inh	T cruzi inh	HSF1 activator	HSF1 inhib
O=C(CSc1ccccc1)Nc1ccc(-c2nc3ccccc3[nH]2)cc1	-125	-7	-123	39	48	16
CCN(CCCNC(=O)CCc1nc(-c2ccc(C)cc2)no1)c1cccc(C)c1	-7	-7	3	16	59*	57
CN=c1c([N+](=O)[O-])nn(-c2ccc3c(c2)OCCO3)n1O	-45	-5	-34	61*	-9	-1
NS(=O)(=O)c1ccc(CCNC(=O)c2ccc3c(c2)OCCO3)cc1	17	-13	5	-14	10	1
COc1cccc(/C=N/NC(N)=S)c1OCc1ccccc1Cl	10	-8	-23	59*	10	-8
C=CCSc1nnc(-c2cccc3ccccc23)o1	-15	·	0	·	·	·
Cc1c(-c2cccc(NC(=O)c3ccco3)c2)nc2ncccn12	19	20	-1	65*	6	1
CC(=O)c1ccc(NC(=O)COc2ccc3c(c2)OCO3)cc1	18	10	2	-18	56*	17
Cc1ccc(C(=O)Nc2ccccc2Sc2ccccc2)cc1	-19	-12	-16	18	57*	36
CC(C)(C)OC(=O)N[C@@H](Cc1ccccc1)C(=O)NCC1CCC(C(=O)N[C@@H](CC(=O)O)C(=O)O)CC1 (stereo not given in full)	9	2	-5	-10	-71	-63*
O=S(=O)(c1ccccc1)N(CC(O)Cn1c2ccccc2c2ccccc21)c1ccccc1 (stereo not given)	-1	-17	-5	35	13	-3
CCCN1C(=O)S/C(=C\c2ccc(N3CCOCC3)cc2C)C1=O	·	-9	·	·	·	·
c1ccc(Cc2ccc(OCCCNC3CCCC3)cc2)cc1	-17	15	27	67*	-2	-7
COc1ccccc1-c1cc(SC)c(C#N)c(=O)o1	-101	-11	9	-38	-13	-18
COc1ccc2oc(=O)c(N3C(=O)c4ccccc4C3=O)cc2c1	18	-8	8	-5	-72	-66*
CCCCCCNc1nc(Cl)nc(NC(C)(C)CO)n1	11	-15	9	10	11	-3
COc1ccc(C)cc1NC(=O)CN1C(=O)COc2ccc(C)cc21	18	-6	4	0	1	7
COc1cccc(OC)c1C(=O)NC(=S)Nc1cc(-c2nc3ccccc3[nH]2)ccc1Cl	-12	-19	-14	49	-19	-5
CCN1CCN(c2ccc(S(=O)(=O)N3CCOCC3)cc2NC(=O)CCSC)CC1	5	·	7	·	·	·
COc1ccc(CNCCC(c2ccc(F)cc2)c2ccc(OC)cc2)cc1 (stereo not given)	6	47*	-2	51	20	23
O=C(Cn1cnc([N+](=O)[O-])n1)N/N=C/c1ccc(O)cc1O	20	-13	0	6	3	5
COCCCNC(=O)CSc1c2c(nc3ccc(Cl)cc13)CCCC2	-14	-14	3	12	40	37
Fc1ccc(OCc2cc(-c3ccccc3)no2)cc1	-112	5	-81	1	51*	26
Cc1ccc(-c2[nH]ncc2C(=O)c2cccc(F)c2)c(O)c1	-10	11	-9	-3	?	17
CCCNC(=S)NC1CC2CCCC(C1)N2Cc1ccc(F)cc1 (stereo not given)	2	-11	7	1	-69	-61*
SMILES	697 NFkB inh	GPR7 antagonist	Jurkat NFkB inh	T cruzi inh	HSF1 activator	HSF1 inhib
Cc1ccc(/C=N\NC(=O)Cc2noc3ccccc23)cc1	-20	20	7	-1	-89	-87*
CCc1ccc(CCC(=O)Nc2ccc(Br)cc2)o1	8	-4	4	12	2	0
CCn1c(N2CCN(S(=O)(=O)c3ccc(F)cc3)CC2)nc2ccccc21	-4	0	-10	32	0	1
Cc1cc(OCCCn2ccnc2)cc(C)c1Cl	-4	-4	1	59*	-21	-5
CCC(C)NCCOCCOc1cc(C)c(Cl)c(C)c1 (stereo not given)	-1	2	3	?	-14	-6
COc1ccc(CN2C(=NC(=O)C3CCCCC3)SC3CS(=O)(=O)CC32)cc1 (stereo not given)	-19	-16	23	-6	0	4
Cc1cc(F)cc(C)c1Cn1cnc2c(cnn2C(C)(C)C)c1=O	-24	·	-4	·	·	·
COc1cc(/C=N/OCC(=O)Nc2cc(C)cc(C)c2)ccc1OCc1ccc(Cl)cc1	-144	-11	-103	12	71*	47
COC(=O)Cn1c(=O)c2c(nc3n2CC(C)CN3Cc2ccccc2)n(C)c1=O (stereo not given)	10	2	4	-36	3	0
CSc1ccc(C2C(C#N)=C(N)N(c3ccccc3)C3=C2C(=O)CCC3)cc1 (stereo not given)	11	-4	1	-8	58*	22
Cc1ccc(NC(=O)CCN2C(=O)C3C4CCC(C4)C3C2=O)cc1[N+](=O)[O-] (stereo not given)	12	-6	3	0	5	-6
O=C(O)c1ccc(/C=N/NC(=O)C(O)(c2ccccc2)c2ccccc2)cc1	2	-11	1	-10	27	7
O=C1C=C(c2cccc(Br)c2)C[C@@H](c2ccc(Cl)cc2)C1	14	·	5	·	·	·
CCC(C)n1c(C)nc2c(c1=O)c1nc3ccccc3nc1n2CCC1=CCCCC1 (stereo not given)	10	-5	11	59*	11	-3
Nn1c(SCC(=O)N2CCOCC2)nnc1C1CC1	30	-10	7	-20	83*	26
Cc1ccc(-c2[nH]c3ccccc3c2SCCNC(=O)c2ccc(S(=O)(=O)N3CCOCC3)cc2)cc1	-24	-3	7	54	26	2
Cc1nn(-c2ccccc2)c(C)c1C(=O)OC(C)C(=O)NC1CCCCC1C (stereo not given)	3	·	21	·	·	·
c1nc2n(n1)C1=C(CCCC1)C1(CCCCC1)N2	-20	0	-8	5	-11	-5
COc1cc(C2NC(=S)NC(C)=C2C(=O)Nc2ccc(C)cc2)ccc1O (stereo not given)	-43	0	-35	2	84*	43
CCOc1ccc(N(CC(=O)NC2CCCCC2)C(=O)CCC(=O)Nc2nc(C)cs2)cc1	7	10	-4	8	-60	-59*
COc1ccccc1/C=C/C=N/NC(=O)c1cc(-c2ccc(C)o2)[nH]n1	-26	-19	29	7	-37	-20
COC(=O)c1ccc(SCC(=O)NC2CCCCC2)c([N+](=O)[O-])c1	16	-2	-4	5	5	2
